Measured values as given in ChEMBL document CHEMBL1155895, “(9S)-9-(2-hydroxy-4,4-dimethyl-6-oxo-1-cyclohexen-1-yl)-3,3-dimethyl-2,3,4,9-tetrahydro-1H-xanthen-1-one, a selective and orally active neuropeptide Y Y5 receptor antagonist” (J Med Chem, 2008).

Key:
[1] = target: T1, Neuropeptide Y receptor type 5 (Homo sapiens, UniProt Q15761); experiment: Displacement of [125I]PYY from human recombinant neuropeptide Y5 receptor expressed in thymidine kinase deficient […]; type: cell-based
T1 sequence (Q15761 whole entry): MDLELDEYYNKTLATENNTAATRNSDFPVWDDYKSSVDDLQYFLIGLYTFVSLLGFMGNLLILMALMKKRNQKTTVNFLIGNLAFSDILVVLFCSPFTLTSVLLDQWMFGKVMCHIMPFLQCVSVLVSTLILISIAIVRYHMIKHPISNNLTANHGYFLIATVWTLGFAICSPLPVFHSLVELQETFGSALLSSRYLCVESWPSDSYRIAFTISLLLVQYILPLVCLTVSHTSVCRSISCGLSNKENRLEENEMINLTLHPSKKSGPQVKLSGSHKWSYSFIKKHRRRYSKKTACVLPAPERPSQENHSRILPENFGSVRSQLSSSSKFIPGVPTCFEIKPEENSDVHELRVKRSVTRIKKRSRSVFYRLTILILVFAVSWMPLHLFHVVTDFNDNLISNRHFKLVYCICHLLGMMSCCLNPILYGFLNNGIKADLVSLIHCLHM

[2] = Fraction unbound in Sprague-Dawley rat plasma at 10 mg/kg, po; type: ADME, organism-based; parameters: dose 10 mg/kg, route oral
[3] = target: T1, Neuropeptide Y receptor type 5; experiment: Antagonist activity at human recombinant neuropeptide Y5 receptor expressed in CHO cells coexpressing Gqi5 assessed as inhibition of neuropeptide Y-induced increase in intracellular calcium concentration; type: functional, cell-based
Procedure, shortened: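 Human recombinant Y5 receptor co-expressed with Gqi5 in CHO cells. Cells stimulated with 100 nM NPY. Antagonism read as inhibition of the NPY-evoked intracellular Ca2+ rise, reported as IC50.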

[4] = Ratio of drug level in brain to plasma in Sprague-Dawley rat at 10 mg/kg, po; type: ADME, organism-based; parameters: dose 10 mg/kg, route oral
[5] = system: Rattus norvegicus; experiment: Inhibition of D-Trp34-NPY-induced food intake in po dosed Sprague-Dawley rat; type: functional, organism-based
[6] = Cmax in Sprague-Dawley rat at 10 mg/kg, po; type: ADME, organism-based; parameters: dose 10 mg/kg, route oral; details: in vivo
Procedure, shortened: (§1)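 SD rats dosed orally with 10 mg/kg, as either the single enantiomer or the racemate; n = 3 animals per dose. Plasma levels of both enantiomers followed over time to build concentration–time profiles, from which PK parameters were taken.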

[7] = Half life in Sprague-Dawley rat at 10 mg/kg, po; type: ADME, organism-based; parameters: dose 10 mg/kg, route oral; details: in vivo; procedure, shortened: as §1
[8] = Tmax in Sprague-Dawley rat at 10 mg/kg, po; type: ADME, organism-based; parameters: dose 10 mg/kg, route oral; details: in vivo; procedure, shortened: as §1
[9] = system: Mus musculus; experiment: Toxicity in ICR mouse assessed as mortality at 150 mg/kg, po; type: organism-based; parameters: dose 150 mg/kg, route oral; details: in vivo
Procedure, shortened: (§2)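 Mice were given a single oral dose of 150 mg/kg and observed for gross behaviour. The scored signs were psychomotor activity, motor activity, muscle tone, CNS excitation, autonomic responses and reflexes. Deaths were recorded at any time after dosing. This was run as a gross-behaviour screen before the in vivo efficacy studies.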

[10] = target: Neuropeptide Y receptor type 4 (Homo sapiens, UniProt P50391); experiment: Inhibition of human neuropeptide Y4 receptor
[11] = system: Mus musculus; experiment: Toxicity in ICR mouse assessed as gross behavioral adverse effects at 150 mg/kg, po; type: organism-based; parameters: dose 150 mg/kg, route oral; details: in vivo; procedure, shortened: as §2
[12] = target: T2, Neuropeptide Y receptor type 1 (Homo sapiens, UniProt P25929); experiment: Inhibition of human neuropeptide Y1 receptor
T2 sequence (P25929 whole entry): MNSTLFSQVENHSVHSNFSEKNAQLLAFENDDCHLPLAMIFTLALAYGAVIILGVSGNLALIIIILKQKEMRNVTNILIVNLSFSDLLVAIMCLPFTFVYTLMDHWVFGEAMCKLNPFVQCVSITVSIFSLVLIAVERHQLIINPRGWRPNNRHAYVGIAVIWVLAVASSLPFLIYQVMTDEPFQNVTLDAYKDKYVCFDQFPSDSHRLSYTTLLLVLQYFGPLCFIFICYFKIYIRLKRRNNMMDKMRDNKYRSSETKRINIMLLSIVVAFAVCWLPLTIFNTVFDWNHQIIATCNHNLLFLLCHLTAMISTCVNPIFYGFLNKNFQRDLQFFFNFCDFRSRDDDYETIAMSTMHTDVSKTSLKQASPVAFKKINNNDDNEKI

[13] = target: T3, Neuropeptide Y receptor type 2 (Homo sapiens, UniProt P49146); experiment: Inhibition of human neuropeptide Y2 receptor
T3 sequence (P49146 whole entry): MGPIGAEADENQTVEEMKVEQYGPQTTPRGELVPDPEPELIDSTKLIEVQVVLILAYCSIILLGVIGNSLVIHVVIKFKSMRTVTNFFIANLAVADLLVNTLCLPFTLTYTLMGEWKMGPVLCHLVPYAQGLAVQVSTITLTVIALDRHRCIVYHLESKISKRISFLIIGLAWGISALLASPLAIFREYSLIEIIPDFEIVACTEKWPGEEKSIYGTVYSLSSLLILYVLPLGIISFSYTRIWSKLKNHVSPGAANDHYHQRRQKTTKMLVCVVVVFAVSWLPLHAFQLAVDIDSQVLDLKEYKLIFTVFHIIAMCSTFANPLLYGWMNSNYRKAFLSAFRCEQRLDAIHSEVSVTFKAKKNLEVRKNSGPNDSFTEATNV

Sequence of Neuropeptide Y receptor type 4 (P50391 whole entry): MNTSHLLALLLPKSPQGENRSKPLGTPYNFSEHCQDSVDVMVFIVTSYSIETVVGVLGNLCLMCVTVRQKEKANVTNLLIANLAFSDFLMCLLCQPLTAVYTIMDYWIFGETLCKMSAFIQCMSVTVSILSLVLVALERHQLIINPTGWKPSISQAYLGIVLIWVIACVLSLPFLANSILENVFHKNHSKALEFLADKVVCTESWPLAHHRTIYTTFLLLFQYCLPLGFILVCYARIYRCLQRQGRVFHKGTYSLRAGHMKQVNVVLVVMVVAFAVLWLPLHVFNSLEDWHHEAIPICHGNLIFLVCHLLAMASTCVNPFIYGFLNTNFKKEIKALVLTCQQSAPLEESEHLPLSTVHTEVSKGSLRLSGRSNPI

Ki [1] | IC50 [3] | SMILES | further results
> 1 µM | 0.343 µM | CC1(C)CC(=O)C([C@@H]2C3=C(CC(C)(C)CC3=O)Oc3ccccc32)=C(O)C1 | fraction unbound [2]: 0.1; Kp [4]: 0.1
0.833 µM | – | CCOc1ccc2c(c1)OC1=C(C(=O)CC(C)(C)C1)C2C1=C(O)CC(C)(C)CC1=O (configuration not stated) | –
0.59 µM | – | COc1ccc2c(c1)C(C1=C(O)CC(C)(C)CC1=O)C1=C(CC(C)(C)CC1=O)O2 (configuration not stated) | –
0.197 µM | – | CC1(C)CC(=O)C(C2C3=C(CC(C)(C)CC3=O)Oc3ccc(Cl)cc32)=C(O)C1 (configuration not stated) | –
0.034 µM | 0.082 µM | CC1(C)CC(=O)C(C2C3=C(CC(C)(C)CC3=O)Oc3cc(Cl)ccc32)=C(O)C1 (configuration not stated) | –
0.036 µM | 0.081 µM | CC1(C)CC(=O)C(C2C3=C(CC(C)(C)CC3=O)Oc3cc(Br)ccc32)=C(O)C1 (configuration not stated) | –
2.17 µM | – | COc1cccc2c1OC1=C(C(=O)CC(C)(C)C1)C2C1=C(O)CC(C)(C)CC1=O (configuration not stated) | –
0.193 µM | – | CC1CC(=O)C(C2C3=C(CC(C)CC3=O)Oc3ccccc32)=C(O)C1 (configuration not stated) | –
0.017 µM | 0.058 µM | O=C1CC2(CCCC2)CC(O)=C1C1C2=C(CC3(CCCC3)CC2=O)Oc2ccccc21 (configuration not stated) | –
> 1 µM | – | COc1cccc2c1C(C1=C(O)CC(C)(C)CC1=O)C1=C(CC(C)(C)CC1=O)O2 (configuration not stated) | –
0.029 µM | 0.063 µM | CC1(C)CC(=O)C(C2C3=C(CC(C)(C)CC3=O)Oc3cc(F)ccc32)=C(O)C1 (configuration not stated) | –
0.02 µM | 0.09 µM | CCC1(CC)CC(=O)C(C2C3=C(CC(CC)(CC)CC3=O)Oc3ccccc32)=C(O)C1 (configuration not stated) | –
0.014 µM | 0.034 µM | CC1(C)CC(=O)C([C@H]2C3=C(CC(C)(C)CC3=O)Oc3ccccc32)=C(O)C1 | Activity [5]: Dose-dependent effect; Cmax [6]: 2500 nM; fraction unbound [2]: 0.27; Kp [4]: 0.34; half-life [7]: 2.7 h; Tmax [8]: 0.5 h
0.036 µM | 0.111 µM | Cc1ccc2c(c1)OC1=C(C(=O)CC(C)(C)C1)C2C1=C(O)CC(C)(C)CC1=O (configuration not stated) | –
0.071 µM | – | CC1(C)CC(=O)C(C2C3=C(CC(C)(C)CC3=O)Oc3c(Cl)cccc32)=C(O)C1 (configuration not stated) | –
0.041 µM | – | CCc1ccc2c(c1)OC1=C(C(=O)CC(C)(C)C1)C2C1=C(O)CC(C)(C)CC1=O (configuration not stated) | –
0.014 µM | 0.045 µM | O=C1CC2(CCC2)CC(O)=C1C1C2=C(CC3(CCC3)CC2=O)Oc2ccccc21 (configuration not stated) | –
0.081 µM | – | CC1(C)CC(=O)C(C2C3=C(CC(C)(C)CC3=O)Oc3ccc(F)cc32)=C(O)C1 (configuration not stated) | –
> 1 µM | – | O=C1CCCC(O)=C1C1C2=C(CCCC2=O)Oc2ccccc21 (configuration not stated) | –
0.034 µM | 0.073 µM | CC1(C)CC(=O)C(C2C3=C(CC(C)(C)CC3=O)Oc3c(F)cccc32)=C(O)C1 (configuration not stated) | –
0.093 µM | – | COc1ccc2c(c1)OC1=C(C(=O)CC(C)(C)C1)C2C1=C(O)CC(C)(C)CC1=O (configuration not stated) | –
0.024 µM | 0.109 µM | O=C1CC2(CCCCC2)CC(O)=C1C1C2=C(CC3(CCCCC3)CC2=O)Oc2ccccc21 (configuration not stated) | –

SMILES | Ki [1] | IC50 [3] | further results
CC1(C)CC(=O)C(C2C3=C(CC(C)(C)CC3=O)Oc3ccccc32)=C(O)C1 (racemic) | 0.033 µM | 0.061 µM | Activity [5]: Dose-dependent effect; Activity [9]: Non-toxic; IC50 [10]: > 10 µM; Activity [11]: Non-toxic; Cmax [6]: 2400 nM; IC50 [12]: > 10 µM; IC50 [13]: > 10 µM; half-life [7]: 5.2 h; Tmax [8]: 1 h
